Most compounds without a hit are left out; they make up all but 2.9% or so of the library.
SENP8 block-1 – inhibitors of human SENP8 protease; Q96LD8; recombinant SENP8, Nedd8 substrate fluorescence; inhibition, % at 20 µM; 360,000 tested, 0.64% active; in the data active = inhibition mostly above about 40%, no sharp cut-off; inactive = mostly below about 27%
Target sequence (Q96LD8 whole entry, looked up): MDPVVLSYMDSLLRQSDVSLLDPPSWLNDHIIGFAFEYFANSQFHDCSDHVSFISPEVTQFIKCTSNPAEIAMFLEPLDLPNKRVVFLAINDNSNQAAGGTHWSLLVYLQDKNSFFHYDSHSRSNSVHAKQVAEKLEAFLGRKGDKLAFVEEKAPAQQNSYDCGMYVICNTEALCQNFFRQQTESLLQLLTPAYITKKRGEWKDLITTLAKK
SENP7 block – blocks the human protease SENP7; recombinant SENP7, Z-RLRGG-aminoluciferin luminescence, 40 min; inhibition, % at 5 µM; 330,000 tested, 1.5% active; AID 434973;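 active = inhibition above about 50% at the single test dose, limit read from the data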
SENP8 block-2 – blocks the human protease SENP8; Q96LD8; purified SENP8, Z-RLRGG-aminoluciferin cleavage, luminescence; inhibition, % at 10 µM; 330,000 tested, 1.2% active; in the data active = inhibition above about 50%
SENP6 block – SENP6 protease inhibition; Recombinant SENP6 catalytic domain, aminoluciferin luminescence; inhibition, % at 10 µM; 330,000 tested, 1.8% active;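 active = inhibition above about 50% at the single tested dose, limit read from the data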
Target sequence (Q9GZR1 628-1112 limits assumed): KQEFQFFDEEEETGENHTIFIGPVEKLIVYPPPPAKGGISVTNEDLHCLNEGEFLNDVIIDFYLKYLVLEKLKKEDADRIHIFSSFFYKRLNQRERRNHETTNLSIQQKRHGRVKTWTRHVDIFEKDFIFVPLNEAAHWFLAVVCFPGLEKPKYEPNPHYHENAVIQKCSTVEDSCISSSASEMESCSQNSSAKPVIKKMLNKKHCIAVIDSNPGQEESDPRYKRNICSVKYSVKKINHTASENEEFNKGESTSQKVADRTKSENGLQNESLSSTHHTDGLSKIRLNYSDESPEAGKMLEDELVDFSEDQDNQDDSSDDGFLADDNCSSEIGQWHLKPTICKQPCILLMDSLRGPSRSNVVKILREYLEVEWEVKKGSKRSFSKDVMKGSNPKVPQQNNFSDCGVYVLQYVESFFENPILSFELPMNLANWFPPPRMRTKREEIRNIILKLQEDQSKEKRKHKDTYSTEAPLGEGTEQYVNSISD
SENP1 inh – SENP1 (human) catalytic domain inhibition | AID 624204 | Q9P0U3 | inhibition, % at 10 µM | 360,000 tested, 0.21% active | recombinant SENP1 catalytic domain, CyPet-SUMO1-YPet FRET cleavage;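 active = inhibition at least 30% at 10 µM, raw YFP signal under a set limit, fluorescence ratio 0.5 to 1.5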
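System: Recombinant human SENP1 catalytic domain, His6-tagged | Incubation: Enzyme reaction for 50 min at room temperature, dark | Medium: Tris pH 8 with BME, BSA, NP40 and catalase | Also added: 25 nM SUMO1 FRET substrate | Compound: 10 µM single point, 0.5% DMSO | Measured by: FRET fluorescence in CFP and YFP emission channels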
Apaf-1 inh – blocks human Apaf-1 apoptosome activity; reconstituted apoptosome caspase-3 activity, DEVD-Rh110 fluorescence; inhibition, % at 20 µM; 330,000 tested, 0.71% active; active = inhibition of at least 40% at 20 µM
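Assay system – apoptosome proteins · Medium – Hepes buffer, pH 7.5 · Also added – cytochrome c with DEVD-Rh110 · Timing – 30 min compound preincubation, 50 min activation, room temperature · Detection – Rh110 fluorescence, excitation 480 nm, emission 540 nm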
SENP8 confirm – confirmation of human SENP8 protease inhibitors. shares compounds with SENP7 block. Recombinant SENP8, Z-RLRGG-aminoluciferin luminescence, 60 min. inhibition, % at 12.5 µM. 6,200 tested, 40% active. AID 488912;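 active = mean inhibition across replicates above about 50%, limit read from the data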
SENP6 confirm – confirmation of human SENP6 protease inhibitors | 6,200 tested, 58% active | shares compounds with SENP7 block | recombinant SENP6, Z-RLRGG-aminoluciferin luminescence | inhibition, % at 12.5 µM
SENP7 confirm – human SENP7 inhibition, confirmed | shares compounds with SENP7 block | recombinant SENP7, Z-RLRGG-aminoluciferin luminescence, 40 min | inhibition, % at 12.5 µM | 6,200 tested, 69% active
Casp3 select – selectivity test for SENP inhibitors: human caspase-3 inhibition. shares compounds with SENP7 block. purified caspase-3, Z-DEVD-aminoluciferin luminescence, 60 min. inhibition, % at 12.5 µM. 6,200 tested, 60% active;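 active = mean inhibition above about 50%, limit read from the data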
SENP luc ctr – interferes with luciferase luminescence in SENP counter-screen. inhibition, % at 12.5 µM. AID 488919. shares compounds with SENP7 block. 6,200 tested, 39% active. Pre-incubated SENP8/Z-RLRGG-aminoluciferin, luciferase luminescence interference;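 active = mean inhibition above about 50% when retested at one dose, limit read from the data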
Of the large screens only hits and unclear results are named; the others gave an inactive call (follow-up assays come after a bar, where shown).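 Rule for the calls, unless noted: active = mean inhibition above about 50% in the one-dose retest (limit read from the data); inactive = the rest.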

O=[N+]([O-])c1cccc(-c2nc(-c3ccncc3)no2)c1	none
CCOC(=O)/C=C/c1ccc2oc3ccccc3c(=O)c2c1	SENP7 block 92, SENP8 block-2 83, SENP6 block 94 | SENP8 confirm inactive | SENP6 confirm inactive | SENP7 confirm 60 | Casp3 select inactive | SENP luc ctr inactive
COc1cccc(SCc2noc(C(=O)NCC3CC3)c2C(=O)NCC2CC2)c1	none
COc1ccc(CONc2ncnc3nonc23)cc1[N+](=O)[O-]	SENP8 block-2 55.3, SENP6 block 70.1 | SENP8 confirm inactive | SENP6 confirm 50.2 | SENP7 confirm 83.2 | Casp3 select 70.3 | SENP luc ctr 62.3
CCSc1nn2c(=O)c3ccccc3nc2s1	SENP6 block 58 | SENP8 confirm inactive | SENP6 confirm inactive | SENP7 confirm 70 | Casp3 select 76 | SENP luc ctr inactive
COc1ccc(/C(N)=N/OC(=O)c2ccco2)cc1	SENP8 block-2 84, SENP6 block 91 | SENP8 confirm 89 | SENP6 confirm 90 | SENP7 confirm 98 | Casp3 select 91 | SENP luc ctr 86
COc1cc(CNC(=O)C2CC2)ccc1OCc1ccccc1	SENP6 block 54.7 | SENP8 confirm inactive | SENP6 confirm inactive | SENP7 confirm 77.6 | Casp3 select 75.8 | SENP luc ctr inactive
Cc1ccc(NC(=S)c2nc3ccccc3[nH]2)cc1	SENP7 block 55, SENP8 block-2 57, SENP6 block 79 | SENP8 confirm 71 | SENP6 confirm 78 | SENP7 confirm 95 | Casp3 select 60 | SENP luc ctr inactive
COC(=O)c1ccc(/C=C/c2ccc3cccc(OC(C)=O)c3n2)cc1	SENP7 block 90.6, SENP8 block-2 87.0, SENP6 block 94.8 | SENP8 confirm 78.7 | SENP6 confirm 89.9 | SENP7 confirm 98.1 | Casp3 select 85.6 | SENP luc ctr inactive
CCC(C(=O)N1CCN(Cc2ccc3c(c2)OCO3)CC1)n1c(=O)[nH]c2ccccc2c1=O (centres undefined)	none
c1cn2cc(-c3ccc4c(c3)OCO4)nc2s1	SENP7 block 63.8, SENP8 block-2 50.2, SENP6 block 72.6 | SENP8 confirm 59.3 | SENP6 confirm 56.4 | SENP7 confirm 85.3 | Casp3 select 79.0 | SENP luc ctr 71.9
Cc1ccccc1Oc1ccc2c(c1)[C@@H]1C[C@H]3[C@@H](C(=O)N1CC2)[C@H](C)ON3C	none (no result: SENP7 block, SENP8 block-2, SENP6 block, Apaf-1 inh)
CCCNC(=O)c1cc(C2CCCCN2C(=O)c2ccc(C(C)C)cc2)on1 (centres undefined)	none (no result: SENP7 block, SENP8 block-2, SENP6 block, Apaf-1 inh)
Cc1csc(NC(=O)c2ccc(N3CCCC3=O)cc2)n1	SENP7 block 79, SENP8 block-2 63, SENP6 block 77 | SENP8 confirm inactive | SENP6 confirm inactive | SENP7 confirm 63 | Casp3 select 85 | SENP luc ctr inactive
CN(C)Cc1ccccc1CNC(=O)c1cccc(S(=O)(=O)Nc2ccc3c(c2)OCO3)c1	none (no result: SENP7 block, SENP8 block-2, SENP6 block, Apaf-1 inh)
C/C(=N/OC(=O)c1c(F)cccc1F)c1nccs1	SENP7 block 80, SENP6 block 83 | SENP8 confirm 74 | SENP6 confirm 75 | SENP7 confirm 97 | Casp3 select 65 | SENP luc ctr 82
CCOc1ccc(-c2ccc(SCC)nn2)cc1	SENP7 block 90, SENP8 block-2 80, SENP6 block 65 | SENP8 confirm 59 | SENP6 confirm 68 | SENP7 confirm 85 | Casp3 select 74 | SENP luc ctr inactive
Cc1oncc1C(=O)Nc1ccc(C(F)(F)F)cc1	SENP7 block 76.1, SENP8 block-2 68.1, SENP6 block 78.0 | SENP8 confirm inactive | SENP6 confirm 67.2 | SENP7 confirm 94.1 | Casp3 select 76.4 | SENP luc ctr 62.7
COc1cccc(-c2nc(-c3ccncc3)no2)c1	SENP7 block 80.3, SENP8 block-2 69.7, SENP6 block 77.5 | SENP8 confirm 72.9 | SENP6 confirm 77.8 | SENP7 confirm 94.2 | Casp3 select 86.4 | SENP luc ctr 61.4
O=C(Nc1ccc(-c2nnc(-c3ccccc3)o2)cc1)C(F)(F)F	SENP7 block 91, SENP8 block-2 66, SENP6 block 76 | SENP8 confirm inactive | SENP6 confirm inactive | SENP7 confirm inactive | Casp3 select inactive | SENP luc ctr inactive
CCOC(=O)CNC(=O)CSc1nnc(NC(=O)c2ccc3c(c2)OCO3)s1	SENP7 block 78.5, SENP8 block-2 53.9, SENP6 block 54.5 | SENP8 confirm inactive | SENP6 confirm inactive | SENP7 confirm inactive | Casp3 select inactive | SENP luc ctr inactive
CC(C)COc1ccc(-c2nnc(-c3ccco3)o2)cc1	SENP7 block 94.2, SENP8 block-2 59.0, SENP6 block 94.2 | SENP8 confirm inactive | SENP6 confirm 73.5 | SENP7 confirm 62.5 | Casp3 select 63.9 | SENP luc ctr inactive
Cn1c(CNc2ccc(F)cc2)nc2ccccc21	SENP7 block 77.9, SENP8 block-2 57.7, SENP6 block 79.7 | SENP8 confirm 72.1 | SENP6 confirm 71.9 | SENP7 confirm 92.2 | Casp3 select 87.3 | SENP luc ctr 74.6
Cc1ccc(/C=N/NC(=O)c2ccco2)cc1	none
CCC(=O)N1CCC(C)(C(=O)Nc2ccc3c(c2)OCCO3)C1 (centres undefined)	none (no result: SENP7 block, SENP8 block-2, SENP6 block, Apaf-1 inh)
Cc1ccc(Nc2nc3ccccc3o2)cc1F	SENP7 block 86.9, SENP8 block-2 77.5, SENP6 block 88.4 | SENP8 confirm 56.8 | SENP6 confirm 80.9 | SENP7 confirm 98.0 | Casp3 select 75.2 | SENP luc ctr inactive
O=C(Cc1ccccc1)O/N=C1\CCCc2ccccc21	none
CCCCN1C(=O)Cc2c1nc(N)c1c(N)nc(N(CCC)CCC)c(C#N)c21	none (no result: SENP7 block, SENP8 block-2, SENP6 block, Apaf-1 inh)
O=C(CSc1ccc(Cl)cc1)N/N=C/c1ccc([N+](=O)[O-])o1	none
COc1ccc(C(=O)COC(=O)c2cccnc2Cl)c(OC)c1	none
Cc1ccc(C2=Nn3c(COc4ccc(Cl)cc4)nnc3SC2CC(=O)O)cc1 (centres undefined)	none
Cc1ccccc1N1C(=O)C2CCCN2C1=S (centres undefined)	none
CN(C)c1ccc(/C=N/NC(=O)c2cc(=O)[nH]c3ccccc23)cc1	none

From PubChem
